Measurements published in ChEMBL document CHEMBL3862007, “Synthesis and antimicrobial activity of small cationic amphipathic aminobenzamide marine natural product mimics and evaluation of relevance against clinical isolates including ESBL-CARBA producing multi-resistant bacteria” (Bioorg Med Chem, 2016).

Legend:
Staphylococcus aureus [1] = assay: Antibacterial activity against Staphylococcus aureus ATCC 9144 after 48 hrs by microdilution method; type: functional; settings: ATCC 9144, 48 h
[2] = Antibacterial activity against methicillin-resistant Staphylococcus epidermidis RP62A CCUG 31568 (ATCC 35984) after 48 hrs by microdilution method; type: functional
Method in brief: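 Broth microdilution MIC against the reference-strain panel. Compounds were supplied as HCl salts for aqueous solubility in the test medium. Precipitation in the test buffer is flagged at higher concentrations.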

Bacillus subtilis [3] = assay: Antibacterial activity against Bacillus subtilis 168 ATCC 23857 after 48 hrs by microdilution method; type: functional; settings: subsp. subtilis str. 168 ATCC 23857, 48 h
[4] = system: Corynebacterium glutamicum; assay: Antibacterial activity against Corynebacterium glutamicum ATCC 13032 after 48 hrs by microdilution method; type: functional; settings: ATCC 13032, 48 h
Escherichia coli [5] = assay: Antibacterial activity against Escherichia coli ATCC 25922 after 48 hrs by microdilution method; type: functional; settings: ATCC 25922, 48 h
Pseudomonas aeruginosa [6] = assay: Antibacterial activity against Pseudomonas aeruginosa PAO1 DSM 19880 (ATCC 15692) after 48 hrs by microdilution method; type: functional
[7] = Hemolytic activity in human RBC after 1 hr; type: ADME, cell-based; settings: Erythrocyte
[8] = Selectivity index, ratio of hemolytic EC50 for human RBC to MIC for Staphylococcus aureus ATCC 9144
Bacillus subtilis [9] = assay: Membranolytic activity in Bacillus subtilis 168 ATCC 23857 carrying pCSS962 plasmid measured every second for 30 secs by luciferase reporter assay; type: functional; settings: subsp. subtilis str. 168 ATCC 23857
Method in brief: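 B. subtilis 168 carrying pCSS962 (luciferase-expressing) was added as a suspension already containing D-luciferin, with luminescence read in real time up to 120 s. Water served as the untreated control. Chlorhexidine was added to all samples at 30 s as a membranolytic control. Fold induction is the peak sample luminescence over the water-control maximum after chlorhexidine, from two independent experiments.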

Staphylococcus aureus [10] = assay: Antibacterial activity against Staphylococcus aureus clinical isolate after 24 hrs by microdilution method; type: functional
Enterococcus sp. = assay: Antibacterial activity against Enterococcus sp. clinical isolate after 24 hrs by microdilution method; type: functional
Escherichia coli [11] = assay: Antibacterial activity against Escherichia coli clinical isolate after 24 hrs by microdilution method; type: functional
Pseudomonas aeruginosa [12] = assay: Antibacterial activity against Pseudomonas aeruginosa clinical isolate after 24 hrs by microdilution method; type: functional
Klebsiella pneumoniae = assay: Antibacterial activity against Klebsiella pneumoniae clinical isolate after 24 hrs by microdilution method; type: functional

SMILES | MIC (Staphylococcus aureus [1]) | MIC [2] | MIC (Bacillus subtilis [3]) | MIC [4] | MIC (Escherichia coli [5]) | MIC (Pseudomonas aeruginosa [6]) | EC50 [7] | Selectivity Index [8] | Activity (Bacillus subtilis [9]) | MIC (Staphylococcus aureus [10]) | MIC (Enterococcus sp.) | MIC (Escherichia coli [11]) | MIC (Pseudomonas aeruginosa [12]) | MIC (Klebsiella pneumoniae)
CC(C)(C)c1cc(C(=O)Nc2ccc(C(=O)NCCCN)cc2)cc(C(C)(C)C)c1.Cl | 8 µg/mL | 8 µg/mL | 4 µg/mL | 4 µg/mL | 8 µg/mL | 32 µg/mL | 31 µg/mL | 3.9 |  |  |  |  |  | 
CN(C(=O)c1cc(C(C)(C)C)cc(C(C)(C)C)c1)c1ccc(C(=O)NCCNC(=N)N)cc1.Cl | 16 µg/mL | 16 µg/mL | 16 µg/mL | 4 µg/mL | 128 µg/mL | 128 µg/mL | 243 µg/mL | 15.2 |  |  |  |  |  | 
CC(C)(C)c1cc(NC(=O)c2ccc(C(=O)NCCCN)cc2)cc(C(C)(C)C)c1.Cl | 8 µg/mL | 8 µg/mL | 8 µg/mL | 4 µg/mL | 8 µg/mL | 16 µg/mL | 28 µg/mL | 3.5 |  |  |  |  |  | 
CC(C)(C)c1cc(C(=O)Nc2ccccc2C(=O)NCCCN)cc(C(C)(C)C)c1.Cl | 8 µg/mL | 8 µg/mL | 4 µg/mL | 4 µg/mL | 16 µg/mL | 32 µg/mL | 23 µg/mL | 2.9 | Dose-dependent effect |  |  |  |  | 
CN(C)CCNC(=O)c1ccc(NC(=O)c2cc(C(C)(C)C)cc(C(C)(C)C)c2)cc1.Cl | 16 µg/mL | 8 µg/mL | 8 µg/mL | 4 µg/mL | 32 µg/mL | > 128 µg/mL | > 16 µg/mL | > 1 |  |  |  |  |  | 
CC(C)(C)c1cc(C(=O)Nc2cccc(C(=O)NCCCN)c2)cc(C(C)(C)C)c1.Cl | 8 µg/mL | 8 µg/mL | 8 µg/mL | 4 µg/mL | 16 µg/mL | 16 µg/mL | 32 µg/mL | 4 |  |  |  |  |  | 
CN(C)CCOC(=O)c1ccc(NC(=O)c2cc(C(C)(C)C)cc(C(C)(C)C)c2)cc1.Cl | 8 µg/mL | 8 µg/mL | 4 µg/mL | 4 µg/mL | > 128 µg/mL | > 128 µg/mL | 28 µg/mL | 3.5 |  |  |  |  |  | 
CC(C)(C)c1cc(NC(=O)c2ccc(C(=O)NCCNC(=N)N)cc2)cc(C(C)(C)C)c1.Cl | 4 µg/mL | 4 µg/mL | 4 µg/mL | 2 µg/mL | 8 µg/mL | 16 µg/mL | 44 µg/mL | 11 |  | 4 µg/mL | 8 µg/mL | 8 µg/mL | 8 µg/mL | 16 µg/mL
CC(C)(C)c1cc(C(=O)Nc2ccccc2C(=O)NCCN)cc(C(C)(C)C)c1.Cl | 8 µg/mL | 8 µg/mL | 4 µg/mL | 4 µg/mL | 16 µg/mL | 64 µg/mL | 29 µg/mL | 3.6 |  | 8 µg/mL | 8 µg/mL | 16 µg/mL | > 64 µg/mL | 32 µg/mL
CC(C)(C)c1cc(C(=O)Nc2cc3ccccc3cc2C(=O)NCCN)cc(C(C)(C)C)c1.Cl | 2 µg/mL | 8 µg/mL | 4 µg/mL | 2 µg/mL | 8 µg/mL | > 128 µg/mL | 23 µg/mL | 11.5 |  | 2 µg/mL | 2 µg/mL | 8 µg/mL | > 64 µg/mL | 64 µg/mL
CC(C)(C)c1cc(C(=O)Nc2ccccc2C(=O)NCCCNC(=N)N)cc(C(C)(C)C)c1.Cl | 4 µg/mL | 2 µg/mL | 2 µg/mL | 1 µg/mL | 8 µg/mL | 32 µg/mL | 39 µg/mL | 9.8 |  |  |  |  |  | 
